# Compound activity: PubChem, The Scripps Research Institute Molecular Screening Center
# M1 antag – human M1 muscarinic receptor antagonists, primary screen, CHO-K1 cells, Fluo-8 calcium fluorescence, 1536-well. 1.3% of 360,000 active. inhibition, % at 3 µM. CHO-K1 hM1, ACh EC80 antagonist. Muscarinic acetylcholine receptor M1 (Homo sapiens), P11229;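 active = percent inhibition above its own plate's cutoff, namely the mean of that plate's compound wells plus 3 SD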;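 note: peak over basal fluorescence ratio during 140 s after agonist addition; 0% = ACh EC80 plus DMSO and 100% = DMSO alone without agonist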
# Target sequence (P11229 whole entry, looked up): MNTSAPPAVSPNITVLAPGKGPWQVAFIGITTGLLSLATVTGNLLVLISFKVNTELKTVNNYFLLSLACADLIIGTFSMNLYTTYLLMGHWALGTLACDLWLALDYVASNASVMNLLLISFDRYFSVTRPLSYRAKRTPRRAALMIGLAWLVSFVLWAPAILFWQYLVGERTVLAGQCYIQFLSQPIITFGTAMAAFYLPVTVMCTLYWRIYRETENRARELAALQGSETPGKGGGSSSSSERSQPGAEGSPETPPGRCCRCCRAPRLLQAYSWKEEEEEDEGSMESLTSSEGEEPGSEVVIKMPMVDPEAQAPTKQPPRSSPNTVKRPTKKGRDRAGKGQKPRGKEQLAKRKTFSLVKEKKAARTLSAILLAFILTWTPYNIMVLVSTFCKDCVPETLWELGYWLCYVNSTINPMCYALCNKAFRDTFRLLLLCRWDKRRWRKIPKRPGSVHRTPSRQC
# CHRM1 PAM – human M1 muscarinic receptor positive allosteric modulators, primary screen, CHO-K1 cells, Fluo-8 calcium fluorescence, 1536-well | CHO-K1 hM1, ACh EC20; 0% = ACh EC20, 100% = maximal ACh | activation, % at 3 µM | 0.088% of 360,000 active | AID 588819, 2011; in the data active = activation above about 19%, passing the limit was not always enough
# CHRM5 antagonist – human M5 muscarinic receptor antagonists, primary screen, CHO cells, Fluo-8 calcium fluorescence; inhibition, % at 3 µM; Muscarinic acetylcholine receptor M5 (Homo sapiens), P08912; CHO-hM5 cells, ACh EC80; 0.59% of 360,000 active; AID 624040, 2012;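 active = inhibition above a per-plate cutoff, the mean of that plate's test compounds plus 3 SD, cut at about 27% in these data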;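 note: 0% = acetylcholine EC80 with DMSO and 100% = DMSO without agonist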
# CHRM1 agonist – human M1 muscarinic receptor agonists, primary screen, Fluo-8 calcium fluorescence, CHO-K1 cells, HTS; Muscarinic acetylcholine receptor M1 (Homo sapiens), P11229; CHO-K1 hM1, agonist mode; 0% DMSO, 100% acetylcholine EC100; activation, % at 3 µM; 0.33% of 360,000 active; AID 588814, 2011;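 active = activation above the run's mean compound activation plus 3 SD, cut at about 16% in these data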;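 note: peak over basal fluorescence ratio within a 140 s kinetic read after compound addition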
# M5 PAM – human M5 muscarinic receptor positive allosteric modulators, primary screen, CHO-K1 cells, Fluo-8 calcium fluorescence. activation, % at 3 µM. CHO-K1 hM5, ACh EC20 PAM; 0% = ACh EC20, 100% = ACh EC100. 0.3% of 360,000 active. Muscarinic acetylcholine receptor M5 (Homo sapiens), P08912;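 active = activation above the run cutoff, the mean activation of all test compounds plus 3 SD, cut at about 18% in these data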
#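 System: CHO-K1 cell line with stable human muscarinic M5 receptor expression | Also added: EC20 acetylcholine as agonist stimulus | Compound: One concentration, 3 µM final (nominal) | Timing: Fluo-8 loading 80 min at 37 °C plus 30 min room temperature | Measured by: Fluo-8 calcium dye fluorescence, kinetic read | Read-out basis: % activation, ACh-normalized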
# M5 ag – human M5 muscarinic receptor agonists, primary screen, CHO-K1 cells, Fluo-8 calcium fluorescence; Muscarinic acetylcholine receptor M5 (Homo sapiens), P08912; CHO-K1 hM5 cells; 0% DMSO wells, 100% maximal acetylcholine response; activation, % at 3 µM; 0.19% of 360,000 active; AID 624037, 2012;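 active = activation above the run's mean over test compounds plus 3 SD, cut at about 23% in these data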;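 note: signal is peak over basal fluorescence ratio across the kinetic read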
# Numbers without * were called inactive; / = not tested or not shown. Shown are actives, neighbours in structure and some others; about 2.2% of the full set was active somewhere.
SMILES,M1 antag,CHRM1 PAM,CHRM5 antagonist,CHRM1 agonist,M5 PAM,M5 ag
CCCNC(=O)C1(C)CCN(C(=O)COCc2ccccc2)C1 (stereo unspecified),-3.1,0.3,12.2,-2.6,-4.3,1.9
O=C(CSc1c2c(nc3ccc(Cl)cc13)CCCC2)NCCCN1CCOCC1,98.4*,-26.5,20.5,-9.4,-18.9,-10.4
COc1cc(SC)ccc1C(=O)NCCc1c[nH]c2ccccc12,-3.6,0.7,6.0,-1.6,-3.8,-1.7
CCc1nc2ccc(C(=O)Nc3cccc(OC)c3)cn2c1N(C)CCCc1ccccc1,-2.7,-2.5,1.3,-8.8,-0.4,-1.1
CCN(Cc1ccc(OC)c(COC)c1)CC1CCCN(CCc2cccc(F)c2)C1 (stereo unspecified),4.1,-10.1,2.5,-9.4,-0.6,-20.1
CCOC(=O)c1ccc(C(=O)OCC)nc1,-4.2,5.6,-9.4,-0.1,20.7*,-0.8
CCCC(=O)Nc1nc2ccc(S(=O)(=O)N3CCCCC3)cc2s1,-3.1,-0.6,3.0,8.4,-9.9,7.7
Cc1ccc(C(=O)NC(C)c2ccc(S(N)(=O)=O)cc2)s1 (stereo unspecified),1.4,28.6*,1.5,-1.4,0.5,-1.9
Cc1ccc(OCCOC(=O)c2cc(S(=O)(=O)N3CCCCC3)ccc2N2CCOCC2)cc1,28.5*,-10.6,7.3,-4.3,-30.3,-4.4
Cc1ccc(S(=O)(=O)N2CCN(C(=O)CSc3ccc(F)cc3)CC2)cc1,-15.2,11.3,29.0*,-4.5,19.2*,-0.2
Nc1nonc1-n1nnc(C(=O)N/N=C/c2cccs2)c1-c1ccc2c(c1)OCO2,-6.6,8.8,-21.1,42.7*,-1.6,56.7*
Cc1c(CN2CCC(CO)(Cc3ccccc3)CC2)c2ccccc2n1C,3.2,-13.8,-5.1,-10.7,4.1,-4.9
N#C/C(=C/c1ccc(N2CCOCC2)o1)c1nc2ccccc2[nH]1,30.9,-17.2,15.5,25.2*,-6.2,5.3
O=C(Nc1ccc(Cl)c(S(=O)(=O)N2CCOCC2)c1)c1ccc(OCC2CCCO2)cc1 (stereo unspecified),36.4*,-29.7,26.4,0.3,-17.0,7.1
CCOc1ccccc1N1CCN(C(=O)C2c3ccccc3Oc3ccccc32)CC1,-2.8,1.7,-2.4,-1.5,-2.5,-3.1
S=C1NCC(c2ccccc2)S1 (stereo unspecified),-18.7,8.9,3.6,-1.5,18.4*,-5.3
CCOC(=O)C1CCCN(C(=O)/C=C/c2ccc(Cl)cc2)C1 (stereo unspecified),-2.0,3.8,-7.2,3.0,-1.8,0.3
CCN(CC)c1ccc(/C=N/n2c(-c3ccccc3Br)n[nH]c2=S)cc1,81.1*,-25.7,7.7,-7.4,-6.2,-14.7
CCOc1ccc(/C=C/C(=O)N(CC)CC(=O)Nc2ccc3c(c2)OCCO3)cc1OCC,-13.4,6.0,18.0,-5.8,-3.5,-4.2
COc1ccccc1NC(=O)CN1C(=O)COc2ccc(C)cc21,-15.2,3.7,-1.6,0.7,-0.1,6.8
OCC1OC(n2cnc3c(SCc4ccccc4)nc(NO)nc32)C(O)C1O (stereo unspecified),71.0*,-29.7,24.8,-8.5,-20.3,-2.3
Cc1ccc(Cn2nc(C)c3cc(C(=O)OCC(N)=O)sc32)cc1,-10.5,7.6,-0.9,-2.5,4.2,-3.0
COc1ccc(Cc2nc3ccc(C(=O)NCC(C)(C)OC)cc3o2)cc1,-17.9,16.1,6.7,0.8,-0.5,1.9
O=C(NC(=S)NNC(=O)c1cccs1)c1ccccc1,19.0,-3.6,27.2*,0.4,-10.5,-3.4
Cc1ccc(CNC(=O)c2cccc3c2C(=O)c2ccc(N4CCCCC4)cc2S3(=O)=O)cc1,22.0,-16.5,31.8*,10.1,-36.1,60.5*
SMILES,M1 antag,CHRM1 PAM,CHRM5 antagonist,CHRM1 agonist,M5 PAM,M5 ag
COc1ccc(CCN=C(C)c2cc(C)c(C)cc2O)cc1OC,-5.8,5.1,2.1,-4.9,1.5,0.7
Cc1ccc(NC(=S)Nc2ccc(OC(F)F)c(Cl)c2)cc1F,24.5*,-18.8,19.0,-3.3,-12.6,1.9
O=C(Nc1ccn(CCCN2CCN(c3ncccn3)CC2)c(=O)n1)OCc1ccccc1,22.0*,-19.4,-0.4,-12.3,-5.3,-2.9
CN1CCN(c2ccncc2S(=O)(=O)N2CCCCC2)CC1,26.6*,-11.8,-0.5,-5.4,-20.4,-6.3
Cc1nc2nc(SCC(=O)N3CCOCC3)nn2c(C)c1Cc1c(F)cccc1Cl,0.3,1.5,1.1,-3.3,-2.1,-3.7
C/C=C(\C)C(=O)OC1[C@H](OC(C)=O)C2(CO)C(CC1(C)C)C1=CCC3C4(C)CCC(O[C@@H]5O[C@H](C(=O)O)[C@@H](O[C@@H]6O[C@H](CO)[C@@H](O)[C@H](O)[C@H]6O)[C@H](O)[C@H]5O[C@H]5O[C@H](CO)[C@@H](O)[C@H](O)[C@H]5O)[C@](C)(CO)C4CCC3(C)[C@]1(C)C[C@H]2O (stereo partly specified),104.2*,-36.5,82.5*,92.8*,-25.7,91.8*
Cc1cc(C(=O)NNC(=O)CN2C(=O)NC(C)(c3ccccc3)C2=O)c(C)o1 (stereo unspecified),-10.4,7.4,-2.4,-2.5,9.6,2.4
CC(C)N(C(=S)Nc1cccc(S(=O)(=O)N(C)C)c1)c1ccccc1,-11.2,7.6,3.3,-2.7,19.0*,5.0
COc1cc(C(=O)NNC(=S)NC(=O)/C=C/c2ccccc2)cc(OC)c1OC,-1.7,3.9,8.0,23.3*,-1.4,12.5
C=CC(=O)Nc1ccc(CN2C(=O)N(c3c(Cl)c(OC)cc(OC)c3Cl)Cc3cnc(NCCCCN(CC)CC)nc32)cc1,38.8*,-29.5,16.9,-11.0,-25.2,-11.7
N#CCCN1CCCc2cc(N=Nc3ccc(C(F)(F)F)cc3)ccc21,-31.1,17.8,-2.9,-3.2,20.0*,-2.8
Cc1ccc(S(=O)(=O)NCCC(=O)NCc2ccco2)cc1,-15.6,7.6,-1.1,-4.1,-3.6,0.6
Cc1ccc(NC(=O)COC(=O)Cc2ccc(Br)cc2)cc1S(=O)(=O)N1CCOCC1,35.2*,-16.1,11.5,-1.5,-6.8,3.0
S=C(Nc1ccc(Cl)c(Cl)c1)NC1CCCCC1,44.4*,-29.3,28.8*,-3.5,-22.7,2.7
O=C(COc1ccccc1-c1ccccc1)N/N=C/c1ccccn1,6.5,9.0,7.7,0.6,-5.8,0.1
S=C(Nc1ccc(Cl)c(Cl)c1)NC1CCN(Cc2ccccc2)CC1,6.0,10.8,33.4*,17.2*,-14.3,18.7
